By T/C is commonly meant the result in the treated group divided by that in the control group, in per cent.

What all share (assay type): functional
The species entered for experiment [1] is Mus musculus. Nature of the experiment: Compound was evaluated for antineoplastic activity against mice bearing L1210 leukemia. Average change in body weight from onset to termination of therapy.. An outline of the steps:
(§1)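 In L1210-bearing mice, dosing was ip once daily for 6 days, beginning 24 h after implantation, with groups of five. The vehicle was a Tween 80/saline suspension. Body weight was recorded, and the read-out was the mean % change in body weight from the start to the end of therapy.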

Experiment [2] relates to Mus musculus. The experiment can be described thus: Compound was evaluated for antineoplastic activity against mice bearing […], Optimum effective daily dose administered once daily for 6 consecutive days. An outline of the steps: (§2)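 B16 melanoma tissue was dispersed in serum-free Fischer's medium (1 g per 5 mL), and 0.2 mL was implanted ip per mouse. Starting 24 h after implantation, drug was given ip once daily for 6 days across a range of doses, as a suspension in 20% aq. Tween 80 and isotonic saline. Groups were five mice; vehicle controls were included. %T/C was mean survival time of treated over control ×100.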

Experiment [3] relates to Mus musculus. The experiment can be described thus: Compound was evaluated for antineoplastic activity against mice bearing L1210 leukemia. Optimum effective daily dose administered once daily for 6 consecutive days. Put shortly: (§3)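 L1210 leukemia was carried and implanted ip in mice as in earlier work. Starting 24 h after implantation, drug was given ip once daily for 6 days across a range of doses, as a Tween 80/saline suspension. Survival was scored as %T/C, the mean survival of treated over control ×100.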

Experiment [4] is filed under the species Mus musculus. Nature of the experiment: Compound was evaluated for antineoplastic activity against mice bearing B6 melanoma. Put shortly:
as §2

For experiment [5], the species on record is Mus musculus. Nature of the experiment: Compound was evaluated for antineoplastic activity against mice bearing L1210 leukemia. Put shortly: as §3
The species entered for experiment [6] is Mus musculus. Nature of the experiment: Compound was evaluated for antineoplastic activity against mice bearing B16 melanoma. An outline of the steps:
as §2

Experiment [7] concerns Mus musculus. Nature of the experiment: Compound was evaluated for antineoplastic activity against mice bearing B16 melanoma, optimum effective daily dose administered once daily for 6 consecutive days. Put shortly:
as §2

For experiment [8], the species on record is Mus musculus. Nature of the experiment: Compound was evaluated for antineoplastic activity against mice bearing L1210 leukemia. Average change in body weight from onset to termination of therapy. Put shortly:
as §1

The test system of experiment [9] is Mus musculus. The experiment can be described thus: Compound was evaluated for antineoplastic activity against mice bearing L1210 leukemia, optimum effective daily dose administered once daily for 6 consecutive days. Put shortly: as §3
The species named for experiment [10] is Mus musculus. Nature of the experiment: Compound was evaluated for antineoplastic activity against mice bearing B16 melanoma. An outline of the steps: as §2

With `Cc1ccc(S(=O)(=O)N(C)NSc2ccccc2[N+](=O)[O-])cc1`, the “Average change in body weight” value in [1] is 15.5%; in experiment [4] it was -2%. In addition, the results for the OD in experiment [2] and in experiment [3] were 100 mg/kg and 50 mg/kg, respectively. Moreover, the figures for the T/C in [4] and in experiment [5] were 99% and 151%, respectively.
Regarding `Cc1ccc(S(=O)(=O)N(C)NP(=O)(Oc2ccccc2)Oc2ccccc2)cc1`, the “Average change in body weight” value in experiment [1] is on record as 20.9%; in experiment [4], 7.4%. Moreover, the OD in [2] stood at 100 mg/kg; in experiment [3], 150 mg/kg. Moreover, the T/C is 91% in experiment [4] and 99% in experiment [5].
For `Cc1ccc(S(=O)(=O)N(C)NC(=O)c2ccccc2)cc1`, the “Average change in body weight” value was 7.5% in [1] and 6.8% in [4]. The values for the OD in [2] and in experiment [3] were 150 mg/kg and 50 mg/kg, respectively. The T/C came out at 96% in [4] and 167% in [5].
Regarding `CCS(=O)(=O)NN(C)S(=O)(=O)c1ccc(C)cc1`, the “Average change in body weight” value in experiment [6] is given as -1.1%. Moreover, in experiment [7], the OD is 50 mg/kg.
For the compound `Cc1ccc(S(=O)(=O)N(C)NC(=O)c2ccc([N+](=O)[O-])cc2)cc1`, the “Average change in body weight” value is on record as -6.3% in experiment [1] and 3.9% in experiment [4]. Further, the OD in experiment [2] worked out at 50 mg/kg; in experiment [3], 100 mg/kg. Besides, the T/C in [4] is given as 97%; in experiment [5], 133%.
As to `Cc1ccc(S(=O)(=O)N(C)NS(C)(=O)=O)cc1`, the “Average change in body weight” value was -1.9% in [6] and -7.9% in [8]. The figures for the OD in experiment [9] and in experiment [7] were 30 mg/kg and 10 mg/kg, respectively.
Turning to `Cc1ccc(S(=O)(=O)N(C)NC(=O)/C=C/c2ccccc2)cc1`, the “Average change in body weight” value in experiment [1] was 14.8%; in [4], 1.8%. For the same compound, the OD in experiment [2] amounted to 150 mg/kg; in [3], 50 mg/kg. Further, the T/C in experiment [4] and in experiment [5] was 94% each time.
Take `Cc1ccc(S(=O)(=O)N(C)NS(=O)(=O)Cc2ccccc2)cc1`: the Average change in body weight was -2.4% in experiment [6] and 10.8% in experiment [8]. In addition, the “Max T/C” value in experiment [6] was 172%. For the same compound, the OD in experiment [9] and in experiment [7] was 50 mg/kg in each case.
With `Cc1ccc(S(=O)(=O)N(C)NP(=O)(c2ccccc2)c2ccccc2)cc1`, the results for the “Average change in body weight” value in experiment [1] and in experiment [4] were 5.8% and 0.7%, respectively. For the same compound, the OD in experiment [2] is 150 mg/kg; in experiment [3], 50 mg/kg. In addition, the T/C in [4] came to 112%; in [5], 100%.
For `Cc1ccc(S(=O)(=O)NN(C)S(=O)(=O)c2ccc(C)cc2)cc1`, the Average change in body weight in [10] is -2.7%; in [8], 3.7%. Besides, the OD in [9] is 50 mg/kg; in experiment [7], 150 mg/kg.
